According to ChEMBL document CHEMBL1133763, “Synthesis and immunosuppressive activity of novel prodigiosin derivatives” (J Med Chem, 2000):
≈ marks a conversion by molar mass, not a printed value.

Assays:
B16 [1] = assay: Selectivity index was evaluated; assay type: functional, Mus musculus
How it was run: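 Ratio of mean IC50 for MTT viability in K562, B16 and resting lymphocytes (averaged over the three) to IC50 for Con A-stimulated splenocyte proliferation.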

B16 [2] = assay: Cytotoxicity, ability to inhibit viability of murine resting lymphocytes, murine B16 melanoma cells and human K562 erythroleukemia cells by 50% by […]; assay type: functional, cell-based; settings: Mus musculus
How it was run: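 Murine resting lymphocytes (4 × 10^5 cells/well), murine B16 melanoma and human K562 cells (1 × 10^5 cells/well each) seeded in triplicate with a range of compound concentrations in complete RPMI 1640 (10% inactivated FCS); DMSO stocks at 2 mg/mL diluted at use. MTT added for last 4 h of 48 h culture; formazan dissolved in HCl–2-propanol, OD 570/690 nm; IC50 from % inhibition versus control.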

Mus musculus [3] = species: Mus musculus; assay: The concentration inhibiting 50% cell proliferation of murine Splenocytes induced by the mitogen Concanavalin A of mice; assay type: functional
How it was run: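 Spleens from C57Bl/6 mice; splenocytes at 4 × 10^5 cells/well in triplicate with Con A 1.7 µg/mL and varying compound concentrations in complete RPMI 1640. 72 h at 37 °C, 5% CO2; [3H]thymidine 0.2 µCi/well during final 18 h; uptake counted by scintillation. IC50 from % inhibition of cpm versus control; mean ± SD of ≥3 experiments.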

Mus musculus [4] = assay: Dose able to reduce by 50% the thickness increase compared to controls by DTH Assay on mice after daily dose by ip route for 6 days; assay type: functional; settings: 144 h
How it was run: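 Female C57Bl/6 mice, 8-9 weeks, primed iv with 1 × 105 SRBC in saline; footpad challenge 5 days later with 1 × 108 SRBC. Compound in Cremophor ELP/ethanol (6.5:3.5) given ip daily for 6 days from priming day at several doses. Footpad swelling by dial micrometer 24 h post-challenge; ED50 = dose halving swelling increase; 10 animals/group, ≥3 experiments.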

Mus musculus [5] = assay: The Toxicity of compound was measured by DTH Assay on mice after giving compound daily by ip route for 6 days at different doses; assay type: organism-based; settings: in vivo, 144 h
How it was run: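 Female C57Bl/6 mice, 8-9 weeks old, were primed iv with 1 × 10^5 SRBC and challenged in the footpad with 1 × 10^8 SRBC five days later. Compound in Cremophor ELP/ethanol (6.5:3.5 v:v) was given ip daily for 6 days from priming. Value is the minimal daily dose causing weight loss, hair ruffling or occasionally death, as mean ± SD of ≥3 experiments, 10 mice/group.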

SMILES | Selectivity index (B16 [1]) | IC50 (B16 [2]) [mg/L] | IC50 (Mus musculus [3]) [mg/L] | ED50 (Mus musculus [4]) [mg/kg] | Toxicity (Mus musculus [5]) [mg/kg]
COc1cc(-c2ccc[nH]2)[nH]c1/C=C1/C=C2CCCCC2=N1 | 6 | 0.12 (≈ 0.409 µM) | 0.0185 (≈ 0.0631 µM) |  | 
CC1=N/C(=C\c2[nH]c(-c3ccc(C)[nH]3)cc2OCc2ccccc2)C=C1 |  | 0.077 (≈ 0.224 µM) | 0.0041 (≈ 0.0119 µM) |  | 
CCCCCC1=N/C(=C\c2[nH]c(-c3ccc[nH]3)cc2OC)C=C1 | 4 | 0.079 (≈ 0.255 µM) | 0.02 (≈ 0.0646 µM) |  | 
CCCCCCCCCCCC1=N/C(=C\c2[nH]c(-c3ccc(C(C)=O)[nH]3)cc2OC)C=C1 |  | > 1 | 0.1 (≈ 0.23 µM) |  | 
CCCCCCCCCCCC1=N/C(=C\c2[nH]c(-c3cccs3)cc2OCc2ccccc2)C=C1 |  | > 1 | > 1 |  | 
C1=C(OCc2ccccc2)/C(=C/c2ccc[nH]2)N=C1c1ccc[nH]1 | 12 | 0.181 (≈ 0.574 µM) | 0.0153 (≈ 0.0485 µM) |  | 
CCCCCCCCCCCC1=N/C(=C\c2[nH]c(-c3ccc[nH]3)cc2OCc2ccccc2)C=C1 | 155 | 3.74 (≈ 7.96 µM) | 0.0242 (≈ 0.0515 µM) | 1.1 | 5
CCCCCCCCCCCC1=N/C(=C\c2[nH]c(-c3ccc[nH]3)cc2OCC)C=C1 | 107 | 0.193 (≈ 0.474 µM) | 0.0018 (≈ 0.00442 µM) | 1.2 | 2
CCCCCCCCCCC1=N/C(=C\c2[nH]c(-c3ccc[nH]3)cc2OCc2ccccc2)C=C1 | 75 | 0.97 (≈ 2.13 µM) | 0.013 (≈ 0.0285 µM) |  | 
CCCCCC1=N/C(=C\c2[nH]c(-c3ccc[nH]3)cc2OCc2ccccc2)C=C1 | 17 | 0.083 (≈ 0.215 µM) | 0.0049 (≈ 0.0127 µM) |  | 
CCCCCCCCCCCCCCCC1=N/C(=C\c2[nH]c(-c3ccc[nH]3)cc2OC)C=C1 | 76 | 1.24 (≈ 2.75 µM) | 0.0163 (≈ 0.0362 µM) |  | 
C1=C/C(=C/c2[nH]c(-c3ccc[nH]3)cc2OCc2ccccc2)N=C1CC1CCCCC1 | 72 | 0.151 (≈ 0.367 µM) | 0.0021 (≈ 0.0051 µM) |  | 
COc1cc(-c2ccc[nH]2)[nH]c1/C=C1/C=CC(CCCCCC(=O)N2CCOCC2)=N1 |  | > 1 | > 1 |  | 
COc1cc(-c2ccc[nH]2)[nH]c1/C=C1/C=CC(CCCCCCF)=N1 | 23 | 0.172 (≈ 0.504 µM) | 0.0074 (≈ 0.0217 µM) |  | 
CC1=N/C(=C\c2[nH]c(-c3ccc[nH]3)cc2OCc2ccccc2)C=C1 | 10 | 0.083 (≈ 0.252 µM) | 0.0079 (≈ 0.024 µM) |  | 
CCCCCCCCCCCC1=N/C(=C\c2[nH]c(-c3cc4cc(Cl)ccc4[nH]3)cc2OC)C=C1 |  | > 1 | > 1 |  | 
COc1cc(-c2ccc[nH]2)[nH]c1/C=C1/C=CC(CCCCCCO)=N1 | 14 | 0.787 (≈ 2.32 µM) | 0.0564 (≈ 0.166 µM) |  | 
CCCCCCCCCCCC1=N/C(=C\c2[nH]c(-c3ccc[nH]3)cc2O)C=C1 |  | > 1 | > 1 |  | 
COC(=O)CCCCCC1=N/C(=C\c2[nH]c(-c3ccc[nH]3)cc2OC)C=C1 |  | > 1 | > 1 |  | 
CCCCCCCCCCCCCC1=N/C(=C\c2[nH]c(-c3ccc[nH]3)cc2OCc2ccccc2)C=C1 | 11 | 2.78 (≈ 5.59 µM) | 0.262 (≈ 0.526 µM) |  | 

SMILES | Selectivity index (B16 [1]) | IC50 (B16 [2]) [mg/L] | IC50 (Mus musculus [3]) [mg/L] | ED50 (Mus musculus [4]) [mg/kg] | Toxicity (Mus musculus [5]) [mg/kg]
CCCCCCCC1=N/C(=C\c2[nH]c(-c3ccc[nH]3)cc2OCc2ccccc2)C=C1 | 49 | 0.178 (≈ 0.43 µM) | 0.0036 (≈ 0.0087 µM) |  | 
C1=C/C(=C/c2[nH]c(-c3ccc[nH]3)cc2OCc2ccccc2)N=C1Cc1ccccc1 | 43 | 0.279 (≈ 0.688 µM) | 0.0065 (≈ 0.016 µM) |  | 
CCCCCCCCCCCC1=N/C(=C\c2[nH]c(-c3ccc[nH]3)cc2OCCC)C=C1 | 58 | 0.322 (≈ 0.764 µM) | 0.0056 (≈ 0.0133 µM) | 1 | 2
CCCCCCCCCCCC1=N/C(=C\c2[nH]c(-c3ccc[nH]3)cc2OC(C)C)C=C1 | 108 | 0.282 (≈ 0.669 µM) | 0.0026 (≈ 0.00617 µM) |  | 
CCCCCCCCCCCC1=N/C(=C\c2[nH]c(-c3cc4ccccc4[nH]3)cc2OC)C=C1 |  | > 1 | 0.25 (≈ 0.564 µM) |  | 
CCCCCCCCCCCC1=N/C(=C\c2[nH]c(-n3cncn3)cc2OC)C=C1 |  | > 1 | > 1 |  | 
CCCCCCCCCCCC1=N/C(=C\c2[nH]c(-c3cc4cc(OC)ccc4[nH]3)cc2OC)C=C1 |  | > 1 | 0.128 (≈ 0.27 µM) |  | 
COc1cc(-c2ccc[nH]2)[nH]c1/C=C1/C=CC(CCCCCC(=O)O)=N1 |  | > 1 | > 1 |  | 
CCCCCCCCCCCC1=N/C(=C\c2ccc(-c3ccc[nH]3)[nH]2)C=C1 | 3 | 1.22 (≈ 3.34 µM) | 0.4 (≈ 1.1 µM) |  | 
COc1cc(-c2ccc[nH]2)[nH]c1/C=C1/C=CC(CCc2ccccc2)=N1 | 40 | 0.299 (≈ 0.871 µM) | 0.0075 (≈ 0.0218 µM) |  | 
CCCCCCCC1=N/C(=C\c2[nH]c(-c3ccc[nH]3)cc2OC)C=C1 | 29 |  | 0.0056 (≈ 0.0166 µM) |  | 
CCCCCCCCCCCC1=N/C(=C\c2[nH]c(-c3ccccc3)cc2OC)C=C1 |  | > 1 | > 1 |  | 
CCCCCCCCCCCCCC1=N/C(=C\c2[nH]c(-c3ccc[nH]3)cc2OC)C=C1 | 201 | 0.282 (≈ 0.669 µM) | 0.0014 (≈ 0.00332 µM) | 0.8 | 1.5
CCCCCCCCCCCC1=N/C(=C\c2[nH]c(C(=O)NCC)cc2OC)C=C1 |  | > 1 | > 1 |  | 
COc1cc(-c2ccc[nH]2)[nH]c1/C=C1/C=CC(CCCCCCCCCCC(=O)O)=N1 |  | > 1 | > 1 |  | 
CCCCCCCCCCCC1=N/C(=C\c2[nH]c(-c3ccc[nH]3)cc2OCCCC)C=C1 | 133 | 1.51 (≈ 3.47 µM) |  | 1.5 | 3
COc1cc(-c2ccc[nH]2)[nH]c1/C=C1/C=CC(CCCCCCCC#N)=N1 | 14 | 0.235 (≈ 0.648 µM) | 0.0162 (≈ 0.0447 µM) |  | 
CCCCCCCCCCC1=N/C(=C\c2[nH]c(-c3ccc[nH]3)cc2OC)C=C1 | 87 | 0.156 (≈ 0.411 µM) | 0.0018 (≈ 0.00474 µM) |  | 
CCCCCCCCCCCC1=N/C(=C\c2[nH]c(-c3ccc[nH]3)cc2OC)C=C1 [UNDECYLPRODIGININE] |  | 0.106 (≈ 0.269 µM) | 0.002 (≈ 0.00508 µM) | 0.6 | 1
